Measured values: ChEMBL document CHEMBL5390255, “Expanding the squaramide library as mycobacterial ATP synthase inhibitors: Innovative synthetic pathway and biological evaluation” (Bioorg Med Chem, 2023)
Converted amounts (≈) assume the structure as drawn. The source made the active and inactive calls. The rule behind the calls is not given here.

Assays:
Format in all cases: functional
[1] = test system: Mycobacterium tuberculosis; experiment: Induction of drug resistance in Mycobacterium tuberculosis H37Ra at 10 to 16 fold MIC; settings: time 4-5 weeks
Method in brief: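 Exponential-phase H37Ra, about 10⁷ bacteria, plated on 7H11 agar with compound at 10x and 16x MIC. Incubated 4–5 weeks at 37 °C. Frequency calculated as mutant colonies divided by total cells plated. Clones confirmed by PCR and Sanger sequencing of atp genes and rv0678.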

[2] = test system: Mycobacterium tuberculosis; experiment: Antibacterial activity against Bedaquiline- sensitive Mycobacterium tuberculosis H37Ra harboring atpB.K179N_01 mutant incubated for 7 days by resazurin staining based microtiter assay; settings: time 7 day
Method in brief: (§1)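 Resazurin microtiter assay on H37Ra atpB K179N mutants and wild type, using exponential cultures diluted to OD 0.02. 3-fold serial dilution from 10 µM (0.002–10 µM), in triplicate. After 7 days, 0.02% resazurin added for 24 h, then fluorescence read (ex 530/em 590 nm). MIC taken from four-parameter variable-slope nonlinear regression.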

[3] = test system: Mycobacterium tuberculosis; experiment: Antibacterial activity against Bedaquiline- sensitive Mycobacterium tuberculosis H37Ra harboring atpB.K179N_02 mutant incubated for 7 days by resazurin staining based microtiter assay; settings: time 7 day; method in brief: as §1

| Structure (SMILES) | Activity [1] | MIC [2] | MIC [3] |
| --- | --- | --- | --- |
| O=c1c(NCc2ccccn2)c(-c2ccc(N3CCCCC3)cc2)c1=O | Active |  |  |
| COc1ccc(-c2c(NCc3ccccn3)c(=O)c2=O)cc1 | Active |  |  |
| COc1nc2ccc(Br)cc2cc1[C@@H](c1ccccc1)[C@@](O)(CCN(C)C)c1cccc2ccccc12 [BEDAQUILINE] |  | 0.11 µM (≈ 0.0611 µg/mL) | 0.12 µM (≈ 0.0667 µg/mL) |
